Hits are enriched below; roughly 3.7% of the tested compounds scored in any of these assays.
KCNK3 block = human KCNK3 channel inhibitors, primary screen, CHO cells, FluxOR thallium flux, B-score; 0.84% of 340,000 active; AID 602410, 2012; B-score at 10 µM; Potassium channel subfamily K member 3 (Homo sapiens), O14649; FluxOR fluorescence; active compounds read low;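 active = B-score under library mean minus 4 SD, starting fluorescence ratio at most library mean plus 5 SD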;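 also: more negative B-score means stronger inhibition of thallium flux through KCNK3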
Target sequence (O14649 whole entry, looked up): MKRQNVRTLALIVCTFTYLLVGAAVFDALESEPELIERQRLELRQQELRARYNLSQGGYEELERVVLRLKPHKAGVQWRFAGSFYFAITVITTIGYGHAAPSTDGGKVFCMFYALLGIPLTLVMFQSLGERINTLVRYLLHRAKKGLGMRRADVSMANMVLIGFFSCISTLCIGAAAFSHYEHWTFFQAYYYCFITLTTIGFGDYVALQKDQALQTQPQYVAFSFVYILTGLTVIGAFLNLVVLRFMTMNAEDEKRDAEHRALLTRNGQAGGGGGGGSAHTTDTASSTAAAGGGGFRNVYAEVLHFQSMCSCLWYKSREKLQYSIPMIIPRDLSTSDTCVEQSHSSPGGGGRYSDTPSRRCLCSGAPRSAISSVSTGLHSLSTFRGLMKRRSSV
KCNK9 block = KCNK9 potassium channel inhibitors, primary screen, HEK293 cells, thallium flux; 1.2% of 310,000 active; FluxOR thallium flux fluorescence; active compounds read low; B-score at 10 µM; Potassium channel subfamily K member 9 (Homo sapiens), Q9NPC2;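 active = ratio B-score over 3 SD below the library mean, with starting fluorescence within 5 SD of its mean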;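 also: negative B-score means less thallium flux so channel inhibition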
hERG rescue = hERG rescue from dofetilide block, primary screen, cell-based, CHO-hERG, FluxOR thallium flux, dofetilide IC70. Voltage-gated inwardly rectifying potassium channel KCNH2 (Homo sapiens), Q12809. dofetilide IC70 present. activation (rescue from dofetilide block), less the hit threshold, % at 10 µM. 0.51% of 310,000 active. AID 1511, 2009;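 active = activation above the mean of controls blocked by dofetilide plus 5 SD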;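 also: thallium influx through hERG after potassium depolarization seen as dye fluorescence rise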
KCNQ1 block = inhibitors of human KCNQ1 channel, primary screen, cell-based, thallium flux, high-throughput | Potassium voltage-gated channel subfamily KQT member 1 (Homo sapiens), P51787 | B-score at 10 µM | CHO-K1 KCNQ1, FluxOR thallium flux fluorescence; active compounds read high | 1.3% of 310,000 active;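 active = compounds whose thallium flux B-score, printed positive for inhibition, exceeds three library SD while starting fluorescence stays within three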;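 also: channel opened by potassium depolarization with thallium stimulus after 20 min compound exposure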
Kir21 block = inhibitors of mouse Kir2.1 inward-rectifier potassium channel | AID 1672, 2009 | 0.85% of 310,000 active | B-score at 10 µM | HEK293-Kir2.1, FluxOR thallium flux fluorescence; active compounds read low | Inward rectifier potassium channel 2 (Mus musculus), P35561;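 active = fluorescence ratio B-score at or below minus 3 SD of library scores, with starting-brightness B-score within 2 SD, cut at about -4.2 in these data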;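 also: channel flux triggered by added potassium and thallium sulfate stimulus; B-score of peak minus minimum fluorescence over baseline after thallium stimulus; more negative B-score means stronger Kir2.1 block with less thallium influx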
KCNQ1 act = potentiators or activators of KCNQ1 channel, primary screen, cell-based, thallium flux, high-throughput. CHO-K1 KCNQ1, thallium flux FluxOR fluorescence; active compounds read high. AID 2648, 2010. 0.35% of 310,000 active. B-score at 10 µM. Potassium voltage-gated channel subfamily KQT member 1 (Homo sapiens), P51787;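 active = fluorescence ratio B-score, a plate-corrected score, at least three library SD, with initial intensity B-score within 5 SD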
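assay system = KCNQ1-transfected CHO-K1 cells | medium = assay buffer with matched DMSO | probe or stimulus = depolarizing K+/Tl+ stimulus, K2SO4 and Tl2SO4 each 12.5 mM in 5x stock | dosing = single dose | incubation = dye 90 min, compound 20 min, room temperature | detection = kinetic FluxOR fluorescence, 10 s baseline plus 110 s post-stimulus | evaluation = ratio B score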
KCNK9 block conf = KCNK9 potassium channel inhibitors, confirmation, HEK293 cells, thallium flux, duplicate | shares compounds with KCNK9 block | 43% of 4,900 active | inhibition, % at 10 µM | AID 492992, 2010 | FluxOR thallium flux fluorescence;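 active = thallium signal inhibited by more than 5 SD of the compound-free buffer control wells, on both duplicate plates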;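 also: 0% = assay buffer control wells without compound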
Kir21 sel = mouse Kir2.1 channel inhibition, confirmation, selectivity assay for KCNK9 modulator project, cell-based, HEK293, thallium flux; inhibition, % at 10 µM; AID 492993, 2010; 4% of 4,900 active; Kir2.1 cells, FluxOR thallium flux fluorescence; shares compounds with KCNK9 block;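 active = thallium signal drop more than 5 SD beyond the mean of the no-compound control wells, seen in both duplicate plates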;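 also: signal is fluorescence rise after thallium addition divided by baseline fluorescence; plate controls were assay buffer only for no effect and full block by chlorpromazine control for full effect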
HEK293 Tl ctr = thallium flux in non-induced HEK293 cells, confirmation, counter-screen for KCNK9 inhibitor project, cell-based, second counter screen, non-induced KCNK9-HEK293; AID 492997, 2010; FluxOR thallium flux; 40% of 4,900 active; inhibition, % at 10 µM; shares compounds with KCNK9 block;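 active = thallium signal drop beyond 5 SD of the untreated control mean, on both duplicate plates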;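 also: plate controls were buffer only IC0 wells for no effect and SID17386958 at its maximal inhibitory level for full effect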
KCNK3 confirm = retest of human KCNK3 channel inhibitors, confirmation, CHO cells, FluxOR thallium flux, triplicate; shares compounds with KCNK3 block; ratio percent of control, % at 10 µM; 99% of 2,400 active; FluxOR fluorescence; 0% buffer, 100% carvedilol maximal block; AID 651638, 2012;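 active = ratio percent of control, averaged over triplicates, above buffer control mean plus 5 SD, cut at about 64% in these data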;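 also: ratio is the fluorescence rise from min to max over baseline after thallium stimulus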
KCNK3 uninduced = thallium flux inhibition in non-induced cells, primary screen, counter-screen for KCNK3 inhibitor project, cell-based, non-induced KCNK3 line, FluxOR thallium, triplicate; shares compounds with KCNK3 block; non-induced KCNK3 parental cells; active compounds read low; thallium flux ratio (lower = more inhibition) at 10 µM; 40% of 2,400 active;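 active = thallium flux ratio, averaged over three wells, more than 5 SD below the buffer control mean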;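 also: host cells are CHO cells without KCNK3 induction; ratio is peak minus trough fluorescence over baseline then normalized to buffer controls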
Active calls of the source: *.

CN(CCCC1CCCC1)C(=O)c1cc(COc2ccc(F)c(F)c2)on1 was read as KCNK3 block -9.16*, KCNK9 block -8.85*, hERG rescue -8.4, KCNQ1 block inactive, Kir21 block 1.42, KCNQ1 act inactive, KCNK9 block conf inactive, Kir21 sel inactive, HEK293 Tl ctr 38.5%*, KCNK3 confirm 122.0* and KCNK3 uninduced inactive.
CCc1ccc(-c2cc(C)no2)cc1S(=O)(=O)N1CCC(C)CC1 was read as KCNK3 block -10*, KCNK9 block -9.34*, hERG rescue -10.7, KCNQ1 block inactive, Kir21 block 0.13, KCNQ1 act inactive, KCNK9 block conf inactive, Kir21 sel inactive, HEK293 Tl ctr 46.5%*, KCNK3 confirm 101.7* and KCNK3 uninduced inactive.
For CCS(=O)(=O)N1CCC(N2CCC(C)CC2)CC1 the results were KCNK3 block inactive, KCNK9 block inactive, hERG rescue -13.1, KCNQ1 block inactive, Kir21 block 0.41 and KCNQ1 act inactive.
`N#C/C(=C/c1ccc(N2CCCCC2)o1)c1cccc(F)c1` gave KCNK3 block -14.3*, KCNK9 block -10.4*, hERG rescue -26.4, KCNQ1 block inactive, Kir21 block -2.23, KCNQ1 act inactive, KCNK9 block conf 77.5%*, Kir21 sel inactive, HEK293 Tl ctr 72.5%*, KCNK3 confirm 170.3* and KCNK3 uninduced 0.0793*.
`Cc1cccc(COCC(Cc2ccccc2)N2CCN(C(=O)c3cccc(C)c3)CCC2=O)c1` (stereo not given) gave KCNK3 block inactive, KCNK9 block inactive, hERG rescue -13.4, KCNQ1 block inactive, Kir21 block -1.63, KCNQ1 act inactive, KCNK9 block conf inactive, Kir21 sel inactive and HEK293 Tl ctr inactive.
`C=CCN1C(=O)C(Cc2ccc(C)cc2)S/C1=N/N=C/c1ccco1` (stereo not given) gave KCNK3 block inactive, KCNK9 block inactive, hERG rescue -0.9, KCNQ1 block inactive, Kir21 block 0.58 and KCNQ1 act inactive.
`COCCN(C(=O)c1cc(CN2C(=O)c3ccccc3C2=O)ccc1OC)c1c(N)n(CC(C)C)c(=O)[nH]c1=O` gave KCNK3 block inactive.
O=C(COC(=O)c1ccccc1NC(=O)c1ccccc1)c1ccc([N+](=O)[O-])cc1 was read as KCNK3 block -9.62*, KCNK9 block -13.9*, hERG rescue -6.6, KCNQ1 block inactive, Kir21 block -0.73, KCNQ1 act inactive, KCNK9 block conf 73.0%*, Kir21 sel inactive, HEK293 Tl ctr 33.5%*, KCNK3 confirm 104.0* and KCNK3 uninduced inactive.
